Laboratory results: paper PMC4539249 (ACS infectious diseases, 2015)
Where two headings read alike, the source gives them in different places.

What was measured:
[1] = treatment of the second or neurological phase of HAT; no reference given; cited from earlier work
[2] = system: T. brucei brucei Lister 427; assay: T. brucei brucei Lister 427 mouse model of infection; type: in vivo, BALB/C mice; conditions: treated mice, i.p. for 4 days (8 at 3 and 10 mg/kg)
[3] = system: AT-rich DNA dodecamer duplex; conditions: DSC, shift on inhibitor binding; cited from earlier work
in vitro [4] = conditions: human
in vitro [5] = conditions: human; remark: listed apart in the source
[6] = system: T. brucei bloodstream form (BSF) parasites; assay: T. brucei growth inhibition; type: cell-based, Trypanosoma brucei brucei Lister 427; conditions: Trypanosoma brucei, read-out: T. brucei EC50
[7] = system: T. brucei k-DNA and nuclear DNA replication; assay: Visualization of DNA replication; type: cell-based, Trypanosoma brucei; conditions: EdU click chemistry, 72 h treatment
Procedure, shortened: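 Bloodstream-form trypanosomes, after 72 h exposure to test compound (DMSO vehicle as control), were pulsed 16 h with EdU, washed in PBS, fixed in cold 100% ethanol and dried. EdU was detected by Cu(I)-catalysed click labelling with Alexa Fluor 488 azide ([…]), and the cells were counterstained with 10 μg/ml DAPI. Nuclear and k-DNA signals were assessed by fluorescence microscopy.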

[8] = molecular target: T. brucei farnesyl diphosphate synthase (TbFPPS) (Trypanosoma brucei, UniProt Q57WF1); assay: TbFPPS inhibition, coupled colorimetric assay; type: biochemical; conditions: read-out: TbFPPS IC50; duplicate ± SD; highest inhibitor concentration 316 μM
human FPPS = molecular target: T1, human FPPS (Homo sapiens, UniProt P14324); assay: Human FPPS inhibition; type: biochemical; conditions: read-out: IC50 against human FPPS
T1 sequence (P14324 1-419): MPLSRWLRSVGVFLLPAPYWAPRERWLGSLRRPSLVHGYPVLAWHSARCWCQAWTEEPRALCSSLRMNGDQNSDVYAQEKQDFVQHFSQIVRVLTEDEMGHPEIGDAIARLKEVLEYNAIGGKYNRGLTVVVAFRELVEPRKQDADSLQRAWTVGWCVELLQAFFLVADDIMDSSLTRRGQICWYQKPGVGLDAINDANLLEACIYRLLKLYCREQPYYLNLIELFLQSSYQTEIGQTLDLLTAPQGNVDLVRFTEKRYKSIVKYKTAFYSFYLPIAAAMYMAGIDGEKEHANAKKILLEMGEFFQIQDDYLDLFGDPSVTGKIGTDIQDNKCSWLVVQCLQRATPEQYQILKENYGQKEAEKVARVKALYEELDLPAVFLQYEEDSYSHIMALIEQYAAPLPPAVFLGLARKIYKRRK

SMILES: Nc1nc(N)nc(Nc2ccc([As]3SCC(CO)S3)cc2)n1 (stereo not shown) [compound 3, melarsoprol]
- lethal in patients [1]: 5-10%

SMILES: N=C(N)c1ccc(OCCCCCOc2ccc(C(=N)N)cc2)cc1 [compound 2, pentamidine]
- parasitemia [2]: no parasitemia observed
- ΔTm [3]: 2.7 °C
- CC50 at 72 h (in vitro [4]): < 400 nM
- CC50 at 72 h (in vitro [5]): < 400 nM
- EC50 ([6]; 72 h): 5.5 nM
- EC50 [6]: 5 nM

SMILES: CC[n+]1c(-c2ccccc2)c2cc(N)ccc2c2ccc(N)cc21 [ethidium bromide]
- k-DNA replication in T. brucei [7]: completely blocked

SMILES: N=C(N)c1ccc(-c2ccc(-c3ccc(C(=N)N)cc3)o2)cc1 [compound 6]
- IC50 [8]: ~50000 nM
- IC50 (human FPPS): ~50000 nM
